Data from ChEMBL document CHEMBL3797154, “Design and Synthesis of 1-((1,5-Bis(4-chlorophenyl)-2-methyl-1H-pyrrol-3-yl)methyl)-4-methylpiperazine (BM212) and N-Adamantan-2-yl-N'-((E)-3,7-dimethylocta-2,6-dienyl)ethane-1,2-diamine (SQ109) Pyrrole Hybrid Derivatives: Discovery of Potent Antitubercular Agents Effective against …” (J Med Chem, 2016).
Converted amounts (≈) assume the structure as drawn. The source made the active and inactive calls. The rule behind the calls is not given here.

Tests used:
[1] = tested on: Mycolicibacterium smegmatis; assay: Antimycobacterial activity against Mycobacterium smegmatis str. MC2 155 ATCC 700084 assessed as inhibition of mycobacterial growth incubated for 24 hrs by MABA method; assay type: functional; details: MC2 155 ATCC 700084, 24 h
[2] = Cytotoxic activity against human THP1 cells assessed as reduction in cell viability incubated for 48 hrs by […] based assay; parameters: species or system THP-1; details: THP1 cells
Method in brief: (§1)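 RAW264.7 or THP-1 cells were grown in RPMI-1640 with 10% FBS and seeded at 10^5 cells/mL. Compound was two-fold serially diluted from a 50 mg/mL stock, with a solvent-control row. Plates were held 48 h at 37 °C in 5% CO2. Wells were washed twice with PBS, with centrifugation between washes for THP-1, then given fresh RPMI plus 0.01% […]. After overnight incubation, fluorescence was read at 560/590 nm and GIC50 derived.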

Mycolicibacterium aurum [3] = assay: Inhibition of multidrug resistance efflux pump in Mycobacterium aurum ATCC 23366 assessed as inhibition of ethidium bromide efflux by measuring relative fluorescence units for ethidium bromide accumulation at 1/4 times MIC incubated for 60 mins by fluorimetric assay
Method in brief: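 Whole-cell efflux assay: early-log cells (OD600 ~0.8) adjusted to OD600 0.4, washed into PBS; 4-6x10^7 bacteria/mL with 0.4% glucose, 0.5 mg/L ethidium bromide substrate and compound at 1/4x MIC. Fluorescence ex 544/em 590 nm at 37 °C every minute for 60 min; accumulation scored 0-4 by relative fluorescence bands. Verapamil positive, PBS negative control.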

[4] = Selectivity index, ratio of GIC50 for cytotoxicity against mouse RAW264.7 cells to MIC for Mycobacterium tuberculosis H37Rv ATTC 27294; assay type: toxicity, cell-based; details: read-out: Selectivity Index
Method in brief: (§2)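 SI = GIC50 / H37Rv MIC (agar spot assay). GIC50 from cells in RPMI-1640 + 10% FBS, 37 °C, 5% CO2; 10^5 cells/mL added to two-fold compound dilutions from 50 mg/mL stock, solvent control row. 48 h exposure, washes (THP-1 centrifuged), fresh medium plus 0.01% […], overnight; fluorescence ex 560/em 590 nm.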

Mycolicibacterium aurum [5] = assay: Antimycobacterial activity against Mycobacterium aurum ATCC 23366 assessed as inhibition of mycobacterial growth incubated for 4 days; assay type: functional
Method in brief: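 HT-SPOTi agar dilution: two-fold serial dilutions of compound were mixed into Middlebrook 7H10 agar with 0.05% glycerol and 10% OADC, giving a final range of 500–0.5 µg/mL. Each well was spotted with 2x10^3 CFU of early-to-mid-log culture. Plates were incubated at 35 or 37 °C until spots appeared in control wells. Controls were DMSO-only and isoniazid. The MIC was read, in triplicate.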

[6] = tested on: Mycobacterium tuberculosis; assay: Antimycobacterial activity against Mycobacterium tuberculosis H37Rv ATTC 27294 assessed as inhibition of mycobacterial growth incubated for 7 days; assay type: functional; details: H37Rv ATTC 27294, 168 h
Method in brief: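 MIC by HT-SPOTi on Middlebrook 7H10 agar with 0.05% (v/v) glycerol and 10% (v/v) OADC in 96-well format. Compounds dissolved at 50 mg/mL (stock), two-fold serial dilutions, final 500-0.5 µg/mL. Each well spotted with 2 µL early-to-midlog culture (2x10^3 CFU), incubated at 37 °C until distinct spots in control wells. DMSO-only and isoniazid controls; triplicate.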

[7] = Selectivity index, ratio of GIC50 for cytotoxicity against human THP1 cells to MIC for Mycobacterium tuberculosis H37Rv ATTC 27294; assay type: toxicity, cell-based, THP-1; details: read-out: Selectivity Index; method in brief: as §2
[8] = Cytotoxic activity against mouse RAW264.7 cells assessed as reduction in cell viability incubated for 48 hrs by […] based assay; method in brief: as §1
[9] = tested on: Mycobacterium tuberculosis; assay: Antimycobacterial activity against Mycobacterium tuberculosis mc'2-7000x assessed as inhibition of mycobacterial growth; assay type: functional

Structure (SMILES)	MIC [1] [µg/mL]	GI50 at 48 h [2] [µg/mL]	Activity (Mycolicibacterium aurum [3]) [RFU]	selectivity ratio [4]	MIC (Mycolicibacterium aurum [5]; ATCC 23366, 96 h) [µg/mL]	MIC [6] [µg/mL]	selectivity ratio [7]	GI50 at 48 h [8] [µg/mL]	MIC [9] [µg/mL]	MIC (Mycolicibacterium aurum [5])
Cc1cccc(-n2c(C)cc(CN3CCN(C4C5CC6CC(C5)CC4C6)CC3)c2C)c1 (stereo not drawn)	64 (≈ 153 µM)	37 (≈ 88.6 µM)	2	1.4	500 (≈ 1200 µM)	16 (≈ 38.3 µM)	2.3	22 (≈ 52.7 µM)	32 (≈ 76.6 µM)	–
Cc1cc(CN2CCN(C3CCCCC3)CC2)c(C)n1-c1ccc(Cl)cc1	27 (≈ 70 µM)	16 (≈ 41.5 µM)	4	1.4	31 (≈ 80.3 µM)	3.9 (≈ 10.1 µM)	4.1	5.5 (≈ 14.2 µM)	8 (≈ 20.7 µM)	–
Cc1c(CNCc2ccccc2)cc(-c2ccc(Cl)cc2)n1-c1ccc(Cl)cc1	8 (≈ 19 µM)	99 (≈ 235 µM)	1	–	1 (≈ 2.37 µM)	–	6.1	–	16 (≈ 38 µM)	–
Cc1c(CN2CCN(c3ccccc3)CC2)cc(-c2ccc(Cl)cc2)n1-c1ccc(Cl)cc1	> 64	294 (≈ 617 µM)	2	92	–	1.9 (≈ 3.99 µM)	155	175 (≈ 367 µM)	1 (≈ 2.1 µM)	inactive
Cc1cc(CNCc2ccc(F)cc2)c(C)n1-c1ccc(Cl)cc1	2 (≈ 5.83 µM)	8.4 (≈ 24.5 µM)	1	–	1.9 (≈ 5.54 µM)	> 125	–	26 (≈ 75.8 µM)	0.7 (≈ 2.04 µM)	–
Cc1c(CN2CCN(C3CC4CCC3C4)CC2)cc(-c2ccc(Cl)cc2)n1-c1ccc(Cl)cc1 (mixture of isomers)	64	429	–	–	250	–	6.7	–	64	–
Cc1cc(CN2CCN(C3C4CC5CC(C4)CC3C5)CC2)c(C)n1-c1ccc(C(C)C)cc1 (stereo not drawn)	21 (≈ 47.1 µM)	72 (≈ 162 µM)	3	5.7	500 (≈ 1120 µM)	16 (≈ 35.9 µM)	4.5	92 (≈ 206 µM)	3.3 (≈ 7.4 µM)	–
Cc1cc(CN2CCN(C3C4CC5CC(C4)CC3C5)CC2)c(C)n1-c1ccc(Cl)cc1 (stereo not drawn)	8 (≈ 18.3 µM)	32 (≈ 73 µM)	1	0.7	7.8 (≈ 17.8 µM)	7.8 (≈ 17.8 µM)	4.1	5.7 (≈ 13 µM)	3.3 (≈ 7.53 µM)	–
Cc1c(CN2CCN(C34CC5CC(CC(C5)C3)C4)CC2)cc(-c2ccc(Cl)cc2)n1-c1ccc(Cl)cc1	3.3 (≈ 6.17 µM)	35 (≈ 65.5 µM)	3	2.9	62 (≈ 116 µM)	7.8 (≈ 14.6 µM)	4.5	23 (≈ 43 µM)	0.5 (≈ 0.935 µM)	–
Cc1ccc(CNCc2cc(C)n(-c3ccc(Cl)cc3)c2C)cc1	8 (≈ 23.6 µM)	6.1 (≈ 18 µM)	2	0.1	1.9 (≈ 5.61 µM)	1 (≈ 2.95 µM)	6.1	0.1 (≈ 0.295 µM)	2 (≈ 5.9 µM)	–
Cc1cc(CN2CCN(C3C4CC5CC(C4)CC3C5)CC2)c(C)n1-c1ccccc1F (stereo not drawn)	13 (≈ 30.8 µM)	26 (≈ 61.7 µM)	1	2.8	250 (≈ 593 µM)	3.9 (≈ 9.25 µM)	6.7	11 (≈ 26.1 µM)	1 (≈ 2.37 µM)	–
Cc1c(CN2CCN(C3C4CC5CC(C4)CC3C5)CC2)cc(-c2ccc(Cl)cc2)n1-c1ccc(Cl)cc1 (stereo not drawn)	> 64	500 (≈ 935 µM)	0	1.5	–	62 (≈ 116 µM)	8.1	95 (≈ 178 µM)	> 64	inactive
Cc1cc(CNC2CCCCC2)c(C)n1-c1ccc(Cl)cc1	8 (≈ 25.2 µM)	7.4 (≈ 23.4 µM)	2	50	7.8 (≈ 24.6 µM)	0.2 (≈ 0.631 µM)	37	10 (≈ 31.6 µM)	0.5 (≈ 1.58 µM)	–
